Source: PubChem BioAssay
Mac1 fbg enh – enhancers of CD11b/CD18 adhesion to fibrinogen, primary screen, K562 cells, luminescence; Integrin beta-2 (Homo sapiens) + Integrin alpha-M (Homo sapiens), P05107+P11215; ATPlite luminescence; 93,000 tested, 0.07% active; activation, % at 10 µM;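 active = 10 µM primary screen giving 50% or more activity, confirmed by 40% or more on retest at that dose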
MT1-MMP txn act – MT1-MMP promoter reporter activation – cell-based, luciferase luminescence, primary screen; HT1080 MT1-MMP promoter luciferase reporter, overnight; stronger effect = higher value; 86,000 tested, 0.16% active; activation factor at 10 µM;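 active = activation factor of at least 2 for MT1-MMP transcription at 10 µM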
Mac1 fbg inh – inhibitors of CD11b/CD18 adhesion to fibrinogen, primary screen, K562 cells, luminescence | AID 1497, 2009 | inhibition, % at 10 µM | 93,000 tested, 0.54% active | ATPlite luminescence; Mn2+ added to activate the integrin;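 active = primary inhibition of 50% or more at 10 µM, then 40% or more on retest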
RORa activator – activators of orphan receptor RORA, primary screen, cell-based, luminescence. Nuclear receptor ROR-alpha (Homo sapiens), P35398. CHO-K1 Gal4-RORA LBD luciferase reporter; percent increase over mock-subtracted basal signal. activation, % at 10 µM. 65,000 tested, 1.5% active. AID 560, 2006;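 active = activation above the mean of all tested compounds plus 3 SD, cut at about 49% in these data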;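 note: 0% = DMSO-treated RORA cells and 100% = added signal equal to DMSO minus mock-transfected cells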
Target sequence (P35398 whole entry, looked up, the tested form may be a part): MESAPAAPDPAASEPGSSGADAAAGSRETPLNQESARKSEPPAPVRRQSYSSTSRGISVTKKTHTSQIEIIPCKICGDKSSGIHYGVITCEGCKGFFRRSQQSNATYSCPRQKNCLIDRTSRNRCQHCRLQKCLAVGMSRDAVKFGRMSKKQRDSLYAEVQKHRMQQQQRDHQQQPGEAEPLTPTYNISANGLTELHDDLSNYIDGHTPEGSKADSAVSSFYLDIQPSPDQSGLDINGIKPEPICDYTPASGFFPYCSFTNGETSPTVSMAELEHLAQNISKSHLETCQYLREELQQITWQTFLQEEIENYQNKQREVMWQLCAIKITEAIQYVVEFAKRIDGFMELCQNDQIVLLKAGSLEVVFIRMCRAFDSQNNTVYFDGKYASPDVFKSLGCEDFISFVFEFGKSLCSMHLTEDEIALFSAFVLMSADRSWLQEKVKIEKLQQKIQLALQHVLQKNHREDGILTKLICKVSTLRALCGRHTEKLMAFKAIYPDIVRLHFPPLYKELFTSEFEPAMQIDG
Candida biofilm – clotrimazole potentiators killing Candida biofilms, primary screen, with clotrimazole, Alamar Blue; C. albicans biofilm + clotrimazole; inhibition, % at 6 µM; 85,000 tested, 0.14% active;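 active = inhibition above 20%; inactive = inhibition below 20%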;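 note: preformed 24 hr biofilms exposed to compound for 48 hr; 0% = biofilm without compound and 100% = blank killed by clotrimazole plus chlorhexidine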
SF1 activator – activators of human SF-1, primary screen, cell-based, CHO-K1, Gal4-SF-1 LBD, luciferase luminescence; activation, % at 10 µM; 65,000 tested, 1.9% active; Steroidogenic factor 1 (Homo sapiens), Q13285; CHO-K1 Gal4-SF-1 LBD luciferase reporter; % increase over DMSO SF-1-specific signal; AID 522, 2006;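 active = activation above the mean activation of all tested compounds plus 3 SD, cut at about 50% in these data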
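Assay system: CHO-K1 cells co-transfected with Gal4 DBD–human SF-1 LBD, 5xGal4 luciferase reporter / Input: 4,000 cells per well / Incubation: 20 h compound exposure at 37 °C after 1 h cell settling / Detection: SteadyLite luciferase luminescence / Control set: DMSO negative control and −SF1 background wells / Replication: one test per compound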
* = called active by the depositor. Compounds with a hit are over-represented: about 2.2% of the library has one in this group of screens.

`NC(=O)c1cc2ccc(O)cc2oc1=Nc1ccccc1` gave Mac1 fbg enh 0.5, MT1-MMP txn act 1.2, Mac1 fbg inh 6.8, RORa activator 32.0 and SF1 activator 17.1.
For N#Cc1ccc(OCC(=O)OCC(=O)Nc2cc(C(F)(F)F)ccc2N2CCOCC2)cc1 the results were Mac1 fbg enh -1.3 and Mac1 fbg inh 10.2.
`COc1ccccc1CCNC(=O)CCn1c(=O)oc2ccccc21` gave Mac1 fbg enh -0.8, Mac1 fbg inh -3.5 and Candida biofilm 7.8.
`Cc1cccnc1NC(=O)Nc1ccc(F)cc1` gave Mac1 fbg enh -2.2, MT1-MMP txn act 1.2, Mac1 fbg inh 20.5, RORa activator 45.8, Candida biofilm 9.3 and SF1 activator 98.3*.
For Cc1cccc(N2CCN(C(=O)c3ccc(Cl)c(S(=O)(=O)NCc4ccco4)c3)CC2)c1C the results were Mac1 fbg enh -1.5, MT1-MMP txn act 0.9, Mac1 fbg inh 17.5, RORa activator 50.7*, Candida biofilm 4.9 and SF1 activator 53.1*.
Screening O=C(c1cc(-c2ccccc2)on1)N1CCCC1 returned Mac1 fbg enh 5.2, MT1-MMP txn act 0.9, Mac1 fbg inh -8.0, RORa activator 24.6, Candida biofilm 5.3 and SF1 activator 56.7*.
COC(=O)[C@@]1(Cc2ccc(OC)cc2)[C@H]2c3cc(C(=O)N(C)C)n(Cc4nc5ccccc5[nH]4)c3C[C@H]2CN1C(=O)c1ccccc1 was read as MT1-MMP txn act 1.1.
For Cc1cc(CNC(=O)[C@@H]2C[C@H]2[C@@H](NP(=O)(c2ccccc2)c2ccccc2)c2ccccc2)nn1C the results were MT1-MMP txn act 1.3.
For Cn1c(SCC(=O)c2ccc(F)cc2)nnc1-c1cnccn1 the results were Mac1 fbg enh -5.3, MT1-MMP txn act 2.8*, Mac1 fbg inh -5.5, RORa activator 20.2, Candida biofilm -0.9 and SF1 activator 14.7.
For O=c1c2c3c(sc2nc2n1CCCCC2)CCCC3 the results were Mac1 fbg enh -0.8, MT1-MMP txn act 1.7, Mac1 fbg inh -5.3, RORa activator 105.6*, Candida biofilm 8.9 and SF1 activator 59.5*.
Screening Cc1ccc(NC2=CC(=O)CC(c3ccco3)C2)c(N)c1 (stereo not given) returned Mac1 fbg enh 1.3, MT1-MMP txn act 1.2, Mac1 fbg inh 1.3, RORa activator 50.3*, Candida biofilm 1.3 and SF1 activator 57.8*.
For CCCCC(=O)Nc1ccc(C(=O)Nc2ccc3c(c2)OCO3)cc1 the results were Mac1 fbg enh 22.3, MT1-MMP txn act 1.2, Mac1 fbg inh -2.3, RORa activator 60.3*, Candida biofilm 8.1 and SF1 activator 51.2*.
Screening Cc1ccc(O)c(-c2cc(-c3ccccc3F)[nH]n2)c1 returned Mac1 fbg enh -2.0, MT1-MMP txn act 1.5, Mac1 fbg inh 7.3 and Candida biofilm 0.0.
Screening Cc1cc(C(=O)CN2CCCC(C)C2)c(C)n1-c1ccc(F)cc1 (stereo not given) returned Mac1 fbg enh -1.3 and Mac1 fbg inh 16.9.
For Oc1[nH]c2ccccc2c1C=Nc1ccc2c(c1)OCO2 the results were MT1-MMP txn act 1.4, RORa activator 84.2* and SF1 activator 62.5*.
CCOC(=O)CSC1=C(C#N)C(c2ccc(C)s2)CC(=O)N1 (stereo not given) was read as Mac1 fbg enh -8.7, MT1-MMP txn act 0.5, Mac1 fbg inh 31.6, RORa activator 54.2*, Candida biofilm 5.6 and SF1 activator 25.6.
Cc1noc(C)c1C(=O)Nc1sc2c(c1C(N)=O)CCCCC2 was read as Mac1 fbg enh -8.2, MT1-MMP txn act 1.2, Mac1 fbg inh 10.3, RORa activator -18.0, Candida biofilm 3.8 and SF1 activator 13.7.
Screening CC1CCCC(C)N1C(=O)COC(=O)C(Cc1ccccc1)NC(=O)c1cccs1 (stereo not given) returned Mac1 fbg enh 6.3 and Mac1 fbg inh 21.6.
For Cc1cc(C)c(S(=O)(=O)NCc2ccncc2)c(C)c1 the results were Mac1 fbg enh -8.7, MT1-MMP txn act 1.1, Mac1 fbg inh 83.3* and Candida biofilm 6.0.
`O=C(NNC1=C(C(=O)C(F)(F)F)CCC1)c1cccc(Cl)c1` gave Mac1 fbg enh -6.7, MT1-MMP txn act 1.2, Mac1 fbg inh 99.3* and Candida biofilm 4.3.
`CCOC(=O)c1ccc(NC2c3ccccc3C(=O)N2c2ccccn2)cc1` (stereo not given) gave Mac1 fbg enh -2.5 and Mac1 fbg inh -6.2.
Screening Oc1ccc(-c2cccc(-c3ccc(O)cc3)n2)cc1 returned Mac1 fbg enh 4.5, MT1-MMP txn act 1.5, Mac1 fbg inh 5.8, RORa activator 51.8*, Candida biofilm 7.1 and SF1 activator 38.3.
`Cc1cccn2cc(-c3ccccc3)nc12` gave Mac1 fbg enh -3.8, MT1-MMP txn act 0.8, Mac1 fbg inh 2.3, RORa activator 75.8*, Candida biofilm -1.0 and SF1 activator 1.3.
For Cc1c(C(=O)Nn2cnnc2)oc2ccccc12 the results were Mac1 fbg enh 4.8, MT1-MMP txn act 1.1, Mac1 fbg inh 4.6, RORa activator 2.9, Candida biofilm 4.1 and SF1 activator -4.8.
`c1ccc2oc(SCc3cn4ccsc4n3)nc2c1` gave Mac1 fbg enh -0.4, MT1-MMP txn act 1.7, Mac1 fbg inh 9.2, RORa activator 29.9, Candida biofilm 4.2 and SF1 activator 46.4.
Screening O=c1oc(-c2ccccc2Cl)nc2ccsc12 returned Mac1 fbg enh -2.4, MT1-MMP txn act 1.2, Mac1 fbg inh -4.5 and Candida biofilm 4.2.
CCCc1cc(C(=O)NC2CCCC2)no1 was read as Mac1 fbg enh 0.2, MT1-MMP txn act 1.6, Mac1 fbg inh -3.7, RORa activator 61.2* and SF1 activator 29.0.
CCC1=C2CC[C@H]3C(=O)N(C)C(=O)[C@H]3[C@H]2[C@@]2(C)C(=NCC(=O)OC)OC(=O)N2C1=O was read as MT1-MMP txn act 1.1.
For CCNc1nc(CN2CCCCC2)nc2scc(-c3ccccc3)c12 the results were Mac1 fbg enh -4.1 and Mac1 fbg inh 78.3*.
`CCOC(=O)CC(=O)CSc1nc2ccc(C)cc2cc1C#N` gave Mac1 fbg enh -5.2, MT1-MMP txn act 1.5, Mac1 fbg inh -9.3, RORa activator 20.0, Candida biofilm 10.4 and SF1 activator 71.7*.
For CCOC(=O)c1ccc(NC(=O)C2CCN(S(=O)(=O)CC)CC2)cc1 the results were Mac1 fbg enh -1.6, MT1-MMP txn act 1.1, Mac1 fbg inh -8.2, RORa activator -0.2, Candida biofilm 0.7 and SF1 activator 0.3.
Screening CCOc1ccc(NC(=O)c2oc3ccccc3c2NC(=O)C(C)C)cc1 returned MT1-MMP txn act 1.2, RORa activator -23.7, Candida biofilm 6.2 and SF1 activator -14.3.
